These results are taken from ChEMBL document CHEMBL3856209, “Novel pyrazolopyridine derivatives as potential angiogenesis inhibitors: Synthesis, biological evaluation and transcriptome-based mechanistic analysis” (Eur J Med Chem, 2016).

Assay [1] deals with HUVEC. Put plainly: Effect on HINT3 gene expression in serum-starved HUVEC after 24 hrs by microarray analysis relative to control. Type of assay: functional, Homo sapiens. Summed up: (§1)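 Confluent, serum-starved HUVEC (pooled from 3–5 donors, passage ≤4) treated with 2 μM compound or vehicle with 2.5% FBS for 6 h or 24 h. Total RNA hybridized to Illumina Human-HT12 arrays. Data were background-corrected, vst-transformed and rsn-normalized. Hits called by moderated paired t-test versus DMSO-treated cells, p < 0.05 and log2 fold change >|0.5|.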

Assay [2] deals with HUVEC. Put plainly: Effect on ANGPTL4 gene expression in serum-starved HUVEC after 6 hrs by microarray analysis relative to control. The format is functional, Homo sapiens. The method in brief: (§2)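 Serum-starved confluent HUVEC treated with 2 μM compound or DMSO in 2.5% FBS for 6 h or 24 h; RNA hybridized to Illumina Human-HT12 arrays. Data background-corrected, vst-transformed and rsn-normalized. Differential probes called by moderated paired t-test (limma) at p < 0.05 and log2 fold change >|0.5| vs DMSO.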

In assay [3] the test system is HUVEC. Put plainly: Effect on CDK1 gene expression in serum-starved HUVEC after 6 hrs by microarray analysis relative to control. Type of assay: functional, Homo sapiens. The method in brief: as §2
In assay [4] the test system is HUVEC. Nature of the assay: Effect on CDKN3 gene expression in serum-starved HUVEC after 6 hrs by microarray analysis relative to control. The format is functional, Homo sapiens. Summed up:
as §2

Assay [5] concerns HUVEC. Put plainly: Effect on CENPW gene expression in serum-starved HUVEC after 6 hrs by microarray analysis relative to control. Type of assay: functional, Homo sapiens. Summed up:
as §2

Assay [6] relates to HUVEC. Nature of the assay: Effect on CYP4X1 gene expression in serum-starved HUVEC after 6 hrs by microarray analysis relative to control. Type of assay: functional, Homo sapiens. Summed up:
as §1

Assay [7] has as its system HUVEC. Nature of the assay: Effect on DBI gene expression in serum-starved HUVEC after 6 hrs by microarray analysis relative to control. Type of assay: functional, Homo sapiens. The method in brief:
(§3)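 Serum-starved confluent HUVEC (primary, pooled from 3–5 donors, passage ≤4) treated with 2 μM test compound or DMSO vehicle (working dilutions ≤0.1% v/v) in presence of 2.5% FBS for 6 h or 24 h; total RNA hybridized to Illumina Human-HT12 arrays; background correction, vst, rsn normalization; moderated paired t-test versus DMSO, thresholds p < 0.05 and log2 fold change >|0.5|.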

Assay [8] concerns HUVEC. Nature of the assay: Effect on EMCN gene expression in serum-starved HUVEC after 6 hrs by microarray analysis relative to control. Type of assay: functional, Homo sapiens. The method in brief:
(§4)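 Confluent serum-starved HUVEC (primary, pooled from 3–5 donors, passage ≤4) treated with 2 μM compound or DMSO vehicle in 2.5% FBS for 6 h or 24 h. Total RNA hybridized to Illumina Human-HT12 arrays, background-corrected, vst-transformed and rsn-normalized. Differential expression versus DMSO by moderated paired t-test (p < 0.05, |log2 fold change| > 0.5).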

Assay [9] concerns HUVEC. Nature of the assay: Effect on FTH1P8 gene expression in serum-starved HUVEC after 6 hrs by microarray analysis relative to control. Type of assay: functional, Homo sapiens. Summed up:
as §1

The subject of assay [10] is HUVEC. Put plainly: Effect on GRPEL2 gene expression in serum-starved HUVEC after 6 hrs by microarray analysis relative to control. Type of assay: functional, Homo sapiens. The method in brief:
as §1

For assay [11], the system named is HUVEC. Nature of the assay: Effect on HLA-DRA gene expression in serum-starved HUVEC after 6 hrs by microarray analysis relative to control. Type of assay: functional, Homo sapiens.
The test system of assay [12] is HUVEC. Put plainly: Effect on NR2F1 gene expression in serum-starved HUVEC after 6 hrs by microarray analysis relative to control. Type of assay: functional, Homo sapiens. Summed up: (§5)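 Serum-starved confluent HUVEC (pooled from 3–5 donors, passage ≤4) were treated with 2 μM compound or vehicle in 2.5% FBS for 6 h or 24 h, and total RNA was isolated. Hybridization was on Illumina Human-HT12. Data were processed with bgAdjust, vst and rsn normalization. Changes versus DMSO were called by moderated paired t-test at p < 0.05 and |log2 fold change| > 0.5.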

The test system of assay [13] is HUVEC. Nature of the assay: Effect on RN7SK gene expression in serum-starved HUVEC after 6 hrs by microarray analysis relative to control. Type of assay: functional, Homo sapiens.
Assay [14] concerns HUVEC. Nature of the assay: Effect on TP53INP2 gene expression in serum-starved HUVEC after 6 hrs by microarray analysis relative to control. The format is functional, Homo sapiens.
The test system of assay [15] is HUVEC. Nature of the assay: Effect on TUBB2B gene expression in serum-starved HUVEC after 6 hrs by microarray analysis relative to control. The format is functional, Homo sapiens.
Assay [16] has as its system HUVEC. Put plainly: Effect on UACA gene expression in serum-starved HUVEC after 6 hrs by microarray analysis relative to control. Type of assay: functional, Homo sapiens.
Assay [17] deals with HUVEC. Nature of the assay: Effect on ANGPT2 gene expression in serum-starved HUVEC after 24 hrs by microarray analysis relative to control. The format is functional, Homo sapiens. Summed up: as §3
Assay [18] concerns HUVEC. Put plainly: Effect on CCNA2 gene expression in serum-starved HUVEC after 24 hrs by microarray analysis relative to control. The format is functional, Homo sapiens. Summed up:
as §4

Assay [19] deals with HUVEC. Put plainly: Effect on CDCA8 gene expression in serum-starved HUVEC after 24 hrs by microarray analysis relative to control. The format is functional, Homo sapiens. Summed up:
as §3

The test system of assay [20] is HUVEC. Put plainly: Effect on CMTM7 gene expression in serum-starved HUVEC after 24 hrs by microarray analysis relative to control. The format is functional, Homo sapiens. The method in brief:
as §4

The test system of assay [21] is HUVEC. Nature of the assay: Effect on CTSH gene expression in serum-starved HUVEC after 24 hrs by microarray analysis relative to control. The format is functional, Homo sapiens. The method in brief: as §1
Assay [22] deals with HUVEC. Nature of the assay: Effect on DKK1 gene expression in serum-starved HUVEC after 24 hrs by microarray analysis relative to control. The format is functional, Homo sapiens. Summed up:
as §4

Assay [23] relates to HUVEC. Put plainly: Effect on FDPS gene expression in serum-starved HUVEC after 24 hrs by microarray analysis relative to control. The format is functional, Homo sapiens. The method in brief: as §1
Assay [24] concerns HUVEC. Put plainly: Effect on HLA-DPA1 gene expression in serum-starved HUVEC after 24 hrs by microarray analysis relative to control. The format is functional, Homo sapiens. Summed up: as §1
Assay [25] relates to HUVEC. Put plainly: Effect on ITGA10 gene expression in serum-starved HUVEC after 24 hrs by microarray analysis relative to control. The format is functional, Homo sapiens. The method in brief:
as §1

Assay [26] has as its system HUVEC. Put plainly: Effect on SULT1C4 gene expression in serum-starved HUVEC after 24 hrs by microarray analysis relative to control. The format is functional, Homo sapiens.
For assay [27], the system named is HUVEC. Put plainly: Effect on TGFBI gene expression in serum-starved HUVEC after 24 hrs by microarray analysis relative to control. Type of assay: functional, Homo sapiens.
Assay [28] in a line: Upregulation of SQLE gene expression in serum-starved HUVEC at 2 uM after 24 hrs by qRT-PCR analysis. Type of assay: functional, cell-based. Particulars: Homo sapiens. (In qPCR the cycle at which signal appears reflects the starting amount.)
Assay [29] can be described thus: Downregulation of CCNB2 gene expression in serum-starved HUVEC at 2 uM after 24 hrs by qRT-PCR analysis. The format is functional, cell-based. Particulars: Homo sapiens. Summed up: (§6)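 Serum-starved confluent HUVEC treated with 2 μM compound or vehicle in 2.5% FBS for 24 h. Total RNA isolated and qRT-PCR run in triplicate (95 °C 5 min; 40 cycles of 95 °C 5 s, 58 °C 20 s, 72 °C 5 s), normalized to RPS18S. Fold change vs control, n = 3.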

Assay [30] can be described thus: Downregulation of CDC20 gene expression in serum-starved HUVEC at 2 uM after 24 hrs by qRT-PCR analysis. Particulars: Homo sapiens. Type of assay: functional, cell-based. The method in brief:
as §6

Assay [31] has as its system HUVEC. Put plainly: Effect on BIRC5 gene expression in serum-starved HUVEC after 6 hrs by microarray analysis relative to control. The format is functional, Homo sapiens. The method in brief:
as §2

The test system of assay [32] is HUVEC. Put plainly: Effect on CENPA gene expression in serum-starved HUVEC after 6 hrs by microarray analysis relative to control. The format is functional, Homo sapiens. Summed up:
as §2

Assay [33] deals with HUVEC. Nature of the assay: Effect on CKS1B gene expression in serum-starved HUVEC after 6 hrs by microarray analysis relative to control. The format is functional, Homo sapiens. Summed up:
as §2

Assay [34] concerns HUVEC. Nature of the assay: Effect on MBNL2 gene expression in serum-starved HUVEC after 6 hrs by microarray analysis relative to control. Type of assay: functional, Homo sapiens. The method in brief:
as §5

Assay [35] has as its system HUVEC. Nature of the assay: Effect on RHOB gene expression in serum-starved HUVEC after 24 hrs by microarray analysis relative to control. Type of assay: functional, Homo sapiens.

Structures are written as SMILES. The source made the active and inactive calls.

In the assay with HUVEC [1], `COc1ccc(Cn2nc(-c3ccccc3)c3cc(Nc4ccc(N5CCN(C)CC5)cc4)nc(N4CCNCC4)c32)cc1` returned a log2FC of 0.6699.
For the compound `COc1ccc(Cn2nc(-c3ccccc3)c3cc(Nc4ccc(N5CCN(C)CC5)cc4)nc(N4CCN(C)CC4)c32)cc1`, the log2FC in the assay on HUVEC [2] is given as -0.3836; with HUVEC [3], -0.1173; in the assay with HUVEC [4], -0.0153; in the assay on HUVEC [5], -0.2667; with HUVEC [12], -0.2125; in the assay with HUVEC [13], -0.8368. Also, the log2FC is recorded as 0.0911 in the assay on HUVEC [14]; -0.6409 with HUVEC [21]; 0.8398 with HUVEC [23]; -0.863 in the assay with HUVEC [24]; 0.5991 in the assay on HUVEC [25]; 0.5208 with HUVEC [26]. The compound further had a log2FC in the assay with HUVEC [27] of -0.9058. For the same compound, the “fold change (FC)” value with HUVEC [6] amounted to 0.4504; in the assay on HUVEC [7], 0.0722; in the assay with HUVEC [8], 0.2035; with HUVEC [9], 0.2063; with HUVEC [10] it was 0.2207; in the assay with HUVEC [11], 0.8911. For the same compound, the “fold change (FC)” value is on record as 0.219 in the assay with HUVEC [15]; 0.2427 with HUVEC [16]; 0.5736 in the assay with HUVEC [17]; -0.7529 in the assay on HUVEC [18]; -0.8847 in the assay on HUVEC [19]; 0.5435 in the assay on HUVEC [20]. For the same compound, the “fold change (FC)” value with HUVEC [22] is on record as -0.6899. Further, the result in [28], in assay [29] and in assay [30] was Active.
On to `COc1ccc(Cn2nc(-c3ccccc3)c3cc(Cl)nc(N4CCNCC4)c32)cc1`, for which the figures for the “fold change (FC)” value in the assay on HUVEC [31] and with HUVEC [32] were 0.0293 and 0.0058, respectively. For the same compound, the values for the log2FC with HUVEC [33], in the assay with HUVEC [34] and in the assay with HUVEC [35] were -0.0514, 0.2488 and 0.5108, respectively.
